Assays:
Blood [1] = assay: Biodistribution in Sprague-Dawley rat blood at 1.48 to 2.22 MBq, iv measured at 5 mins by gamma counting analysis; assay type: ADME, organism-based; details: in vivo
In short: (§1)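 Male Sprague-Dawley rats (250 - 400 g), tail-vein injection of 1.48 - 2.22 MBq radiotracer under 2.5% isoflurane in oxygen; n=4 per time point, euthanized at 5, 30 and 60 min p.i. Brain regions obtained by gross dissection; peripheral tissues collected. Samples weighed, gamma-counted against a diluted-injectate standard; %ID/g calculated.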

Liver [2] = assay: Biodistribution in Sprague-Dawley rat liver at 1.48 to 2.22 MBq, iv measured at 5 mins by gamma counting analysis; assay type: ADME, organism-based; details: in vivo; in short: as §1
Kidney [3] = assay: Biodistribution in Sprague-Dawley rat kidney at 1.48 to 2.22 MBq, iv measured at 5 mins by gamma counting analysis; assay type: ADME, organism-based; details: in vivo; in short: as §1
Muscle tissue [4] = assay: Biodistribution in Sprague-Dawley rat muscle at 1.48 to 2.22 MBq, iv measured at 5 mins by gamma counting analysis; assay type: ADME, organism-based; details: in vivo; in short: as §1
Rattus norvegicus [5] = assay: Biodistribution in Sprague-Dawley rat fat tissue at 1.48 to 2.22 MBq, iv measured at 5 mins by gamma counting analysis; assay type: ADME, organism-based, Adipose tissue; details: in vivo; in short: as §1
Bone [6] = assay: Biodistribution in Sprague-Dawley rat bone at 1.48 to 2.22 MBq, iv measured at 5 mins by gamma counting analysis; assay type: ADME, organism-based, Bone element; details: in vivo; in short: as §1
Brain [7] = assay: Biodistribution in Sprague-Dawley rat brain at 1.48 to 2.22 MBq, iv measured at 5 mins by gamma counting analysis; assay type: ADME, organism-based; details: in vivo; in short: as §1
Blood [8] = assay: Biodistribution in Sprague-Dawley rat blood at 1.48 to 2.22 MBq, iv measured at 30 mins by gamma counting analysis; assay type: ADME, organism-based; details: in vivo, 0.5 h; in short: as §1
Liver [9] = assay: Biodistribution in Sprague-Dawley rat liver at 1.48 to 2.22 MBq, iv measured at 30 mins by gamma counting analysis; assay type: ADME, organism-based; details: in vivo, 0.5 h; in short: as §1
Kidney [10] = assay: Biodistribution in Sprague-Dawley rat kidney at 1.48 to 2.22 MBq, iv measured at 30 mins by gamma counting analysis; assay type: ADME, organism-based; details: in vivo, 0.5 h; in short: as §1
Muscle tissue [11] = assay: Biodistribution in Sprague-Dawley rat muscle at 1.48 to 2.22 MBq, iv measured at 30 mins by gamma counting analysis; assay type: ADME, organism-based; details: in vivo, 0.5 h; in short: as §1
Rattus norvegicus [12] = assay: Biodistribution in Sprague-Dawley rat fat tissue at 1.48 to 2.22 MBq, iv measured at 30 mins by gamma counting analysis; assay type: ADME, organism-based, Adipose tissue; details: in vivo, 0.5 h; in short: as §1
Bone [13] = assay: Biodistribution in Sprague-Dawley rat bone at 1.48 to 2.22 MBq, iv measured at 30 mins by gamma counting analysis; assay type: ADME, organism-based, Bone element; details: in vivo, 0.5 h; in short: as §1
Brain [14] = assay: Biodistribution in Sprague-Dawley rat brain at 1.48 to 2.22 MBq, iv measured at 30 mins by gamma counting analysis; assay type: ADME, organism-based; details: in vivo, 0.5 h; in short: as §1
Blood [15] = assay: Biodistribution in Sprague-Dawley rat blood at 1.48 to 2.22 MBq, iv measured at 60 mins by gamma counting analysis; assay type: ADME, organism-based; details: in vivo, 1 h; in short: as §1
Liver [16] = assay: Biodistribution in Sprague-Dawley rat liver at 1.48 to 2.22 MBq, iv measured at 60 mins by gamma counting analysis; assay type: ADME, organism-based; details: in vivo, 1 h; in short: as §1
Kidney [17] = assay: Biodistribution in Sprague-Dawley rat kidney at 1.48 to 2.22 MBq, iv measured at 60 mins by gamma counting analysis; assay type: ADME, organism-based; details: in vivo, 1 h; in short: as §1
Muscle tissue [18] = assay: Biodistribution in Sprague-Dawley rat muscle at 1.48 to 2.22 MBq, iv measured at 60 mins by gamma counting analysis; assay type: ADME, organism-based; details: in vivo, 1 h; in short: as §1
Rattus norvegicus [19] = assay: Biodistribution in Sprague-Dawley rat fat tissue at 1.48 to 2.22 MBq, iv measured at 60 mins by gamma counting analysis; assay type: ADME, organism-based, Adipose tissue; details: in vivo, 1 h; in short: as §1
Bone [20] = assay: Biodistribution in Sprague-Dawley rat bone at 1.48 to 2.22 MBq, iv measured at 60 mins by gamma counting analysis; assay type: ADME, organism-based, Bone element; details: in vivo, 1 h; in short: as §1
Brain [21] = assay: Biodistribution in Sprague-Dawley rat brain at 1.48 to 2.22 MBq, iv measured at 60 mins by gamma counting analysis; assay type: ADME, organism-based; details: in vivo, 1 h; in short: as §1
Striatum = assay: Biodistribution in Sprague-Dawley rat striatum at 1.48 to 2.22 MBq, iv measured at 30 mins by gamma counting analysis; assay type: ADME, organism-based; details: in vivo, 0.5 h; in short: as §1
[22] = Ratio of drug level in striatum to cerebellum in Sprague-Dawley rat at 1.48 to 2.22 MBq, iv measured at 5 to 30 mins by gamma counting analysis; assay type: ADME, organism-based; details: in vivo
In short: (§2)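 Striatum, cerebellum and cortex obtained by gross dissection from Sprague-Dawley rats (250 - 400 g, n=4 per time point) after tail-vein injection of 1.48 - 2.22 MBq under isoflurane anesthesia. Tissues weighed and gamma-counted with an injectate standard to give %ID/g; ratios taken from striatal versus non-target uptake.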

Nucleic Acid [23] = assay: Ratio of drug level in striatum to cortex in Sprague-Dawley rat at 1.48 to 2.22 MBq, iv measured at 5 to 30 mins by gamma counting analysis; assay type: ADME, organism-based; details: in vivo; in short: as §2
Nucleic Acid [24] = assay: Ratio of drug level in striatum to cerebellum in cynomolgus monkey at 185 to 259 MBq, iv measured at 40 mins by micro PET image analysis; assay type: ADME, organism-based, Macaca fascicularis; details: in vivo
In short: (§3)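 Adult male cynomolgus macaques (~4–6 kg), three independent PET studies per tracer on a microPET Focus 220. Animals fasted 12 h and anesthetized with ketamine (10 mg/kg) plus glycopyrrolate (0.13 mg/kg) i.m. A 10 min positioning transmission scan and a 45 min attenuation transmission scan were run, then a 3 h dynamic emission scan after venous tracer injection. Regional TACs came from ROIs, expressed as SUV (body weight, injected dose).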

Nucleic Acid [25] = assay: Ratio of drug level in striatum to occipital in cynomolgus monkey at 185 to 259 MBq, iv measured at 40 mins by micro PET image analysis; assay type: ADME, organism-based, Macaca fascicularis; details: in vivo; in short: as §3
Nucleic Acid [26] = assay: Ratio of drug level in striatum to temporal region in cynomolgus monkey at 185 to 259 MBq, iv measured at 40 mins by micro PET image analysis; assay type: ADME, organism-based, Macaca fascicularis; details: in vivo; in short: as §3
Nucleic Acid [27] = assay: Ratio of drug level in striatum to midbrain region in cynomolgus monkey at 185 to 259 MBq, iv measured at 40 mins by micro PET image analysis; assay type: ADME, organism-based, Macaca fascicularis, Brain; details: in vivo; in short: as §3
Nucleic Acid [28] = assay: Ratio of drug level in striatum to frontal in cynomolgus monkey at 185 to 259 MBq, iv measured at 40 mins by micro PET image analysis; assay type: ADME, organism-based, Macaca fascicularis; details: in vivo; in short: as §3
Nucleic Acid [29] = assay: Ratio of drug level in striatum to white matter in cynomolgus monkey at 185 to 259 MBq, iv measured at 40 mins by micro PET image analysis; assay type: ADME, organism-based, Macaca fascicularis; details: in vivo; in short: as §3
Nucleic Acid [30] = assay: Ratio of drug level in striatum to hippocampus in cynomolgus monkey at 185 to 259 MBq, iv measured at 40 mins by micro PET image analysis; assay type: ADME, organism-based, Macaca fascicularis; details: in vivo; in short: as §3
[31] = Metabolic stability in cynomolgus monkey plasma assessed as compound remaining at 185 to 259 MBq, iv measured at 2 mins by HPLC analysis; assay type: ADME, organism-based, Macaca fascicularis; details: read-out: Stability
In short: (§4)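 Arterial blood (~1.5 mL) drawn at 2, 15, 30, 60 and 90 min p.i. into heparinized syringes, then centrifuged to plasma. Plasma deproteinated with 2 parts ice-cold methanol. Extract run on C-18 HPLC, MeCN/0.1 M ammonium formate pH 4.5, 0.9 mL/min, UV 254 nm. 1-min fractions over 16 min were well-counted and decay-corrected; parent percentage taken from recovered activity.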

[32] = Metabolic stability in cynomolgus monkey plasma assessed as compound remaining at 185 to 259 MBq, iv measured at 15 mins by HPLC analysis; assay type: ADME, organism-based, Macaca fascicularis; details: read-out: Stability; in short: as §4
[33] = Metabolic stability in cynomolgus monkey plasma assessed as compound remaining at 185 to 259 MBq, iv measured at 30 mins by HPLC analysis; assay type: ADME, organism-based, Macaca fascicularis; details: read-out: Stability; in short: as §4
[34] = Metabolic stability in cynomolgus monkey plasma assessed as compound remaining at 185 to 259 MBq, iv measured at 60 mins by HPLC analysis; assay type: ADME, organism-based, Macaca fascicularis; details: read-out: Stability; in short: as §4
[35] = Metabolic stability in cynomolgus monkey plasma assessed as compound remaining at 185 to 259 MBq, iv measured at 90 mins by HPLC analysis; assay type: ADME, organism-based, Macaca fascicularis; details: read-out: Stability; in short: as §4
Plasma = assay: Retention time of the compound in cynomolgus monkey plasma at 185 to 259 MBq, iv by HPLC analysis; assay type: ADME, organism-based, Macaca fascicularis; in short: as §4
Caudate = assay: Drug uptake in cynomolgus monkey caudate at 185 to 259 MBq, iv measured over 180 mins by micro PET image analysis; assay type: ADME, organism-based, Macaca fascicularis, Caudate nucleus; details: in vivo, 3 h
In short: (§5)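 Adult male cynomolgus macaques (~4–6 kg), three studies per tracer, fasted 12 h. Induction with ketamine 10 mg/kg plus glycopyrrolate 0.13 mg/kg i.m. Transmission scans of 10 min for positioning and 45 min for attenuation correction, then a 3 h dynamic microPET emission scan after venous injection of 185 - 259 MBq. ROI time-activity curves expressed as SUV (body weight and injected dose).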

Putamen = assay: Drug uptake in cynomolgus monkey putamen at 185 to 259 MBq, iv measured over 180 mins by micro PET image analysis; assay type: ADME, organism-based, Macaca fascicularis; details: in vivo, 3 h; in short: as §5

Drug uptake (Blood [1]): 0.362 % ID/g | Drug uptake (Liver [2]): 6.88 % ID/g | Drug uptake (Kidney [3]): 2.2 % ID/g | Drug uptake (Muscle tissue [4]): 0.247 % ID/g | Drug uptake (Rattus norvegicus [5]): 0.213 % ID/g | Drug uptake (Bone [6]): 0.189 % ID/g | Drug uptake (Brain [7]): 0.118 % ID/g | Drug uptake (Blood [8]): 0.226 % ID/g | Drug uptake (Liver [9]): 6.98 % ID/g | Drug uptake (Kidney [10]): 1.055 % ID/g | Drug uptake (Muscle tissue [11]): 0.134 % ID/g | Drug uptake (Rattus norvegicus [12]): 0.302 % ID/g | Drug uptake (Bone [13]): 0.091 % ID/g | Drug uptake (Brain [14]): 0.078 % ID/g | Drug uptake (Blood [15]): 0.215 % ID/g | Drug uptake (Liver [16]): 3.29 % ID/g | Drug uptake (Kidney [17]): 0.765 % ID/g | Drug uptake (Muscle tissue [18]): 0.132 % ID/g | Drug uptake (Rattus norvegicus [19]): 0.259 % ID/g | Drug uptake (Bone [20]): 0.142 % ID/g | Drug uptake (Brain [21]): 0.101 % ID/g | Drug uptake (Striatum): Active | Ratio [22]: > 2 | Ratio (Nucleic Acid [23]): > 2 | Ratio (Nucleic Acid [24]): > 3 | Ratio (Nucleic Acid [25]): > 3 | Ratio (Nucleic Acid [26]): > 3 | Ratio (Nucleic Acid [27]): > 3 | Ratio (Nucleic Acid [28]): > 3 | Ratio (Nucleic Acid [29]): > 3 | Ratio (Nucleic Acid [30]): > 3 | remaining at 2 min [31]: 98% | remaining at 0.25 h [32]: 93% | remaining at 0.5 h [33]: 90% | remaining at 1 h [34]: 75% | remaining at 1.5 h [35]: 57% | Retention_time (Plasma): 10.5 min | Drug uptake (Caudate): Active | Drug uptake (Putamen): Active
SMILES: Cn1cc(-c2ccncc2)c(-c2ccc(OCc3cc(OCC[18F])c4ccccc4n3)cc2)n1
